Source: ChEMBL document CHEMBL4706622, “Comparative study between the anti-P. falciparum activity of triazolopyrimidine, pyrazolopyrimidine and quinoline derivatives and the identification of new PfDHODH inhibitors” (Eur J Med Chem, 2021)

Assays:
[1] = Inhibition of Plasmodium falciparum DHODH (159- 569 aa) expressed in Escherichia coli BL21(DE3) cells assessed as 2,6-dichloroindophenol reduction by colorimetric method
Summary of the method: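 Second-stage PfDHODH IC50 determination from concentration–response curves, run only on compounds giving ≥80% inhibition at 50 µM in the single-point screen. PfDHODH final concentration was 50 nM. IC50 was not assigned where substrate consumption could not be measured at some concentrations on the curve.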

Plasmodium falciparum [2] = test: Antimalarial activity against CQ-sensitive Plasmodium falciparum 3D7 infected in erythrocytes by SYBR Green dye based fluorescence assay; format: functional, organism-based
HepG2 = test: Cytotoxicity against human HepG2 cells assessed as cell viability after 72 hrs by MTT assay; format: cell-based; conditions: HepG2, 72 h
[3] = Selectivity index, ratio of IC50 for cytotoxicity against human HepG2 cells to IC50 for antimalarial activity against Plasmodium falciparum 3D7; format: toxicity, cell-based; conditions: read-out: Ratio IC50
[4] = molecular target: Dihydroorotate dehydrogenase (quinone), mitochondrial (Homo sapiens) (UniProt Q02127); test: Inhibition of human DHODH assessed as 2,6-dichloroindophenol reduction at 50 uM by colorimetric method
Dihydroorotate dehydrogenase (quinone), mitochondrial (Homo sapiens), sequence (Q02127 whole entry): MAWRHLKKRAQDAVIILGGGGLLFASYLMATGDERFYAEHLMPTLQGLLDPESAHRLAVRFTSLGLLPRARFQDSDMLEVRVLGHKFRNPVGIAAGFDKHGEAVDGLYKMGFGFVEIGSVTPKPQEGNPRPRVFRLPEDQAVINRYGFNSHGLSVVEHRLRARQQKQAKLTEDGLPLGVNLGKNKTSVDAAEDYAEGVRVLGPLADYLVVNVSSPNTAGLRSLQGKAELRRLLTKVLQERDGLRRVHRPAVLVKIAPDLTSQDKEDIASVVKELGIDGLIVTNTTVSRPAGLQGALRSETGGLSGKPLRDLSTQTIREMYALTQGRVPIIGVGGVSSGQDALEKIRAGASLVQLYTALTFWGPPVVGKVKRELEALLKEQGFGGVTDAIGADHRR
Summary of the method: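 First-stage HsDHODH screen at a single compound concentration of 50 µM, reported as % inhibition. It was run in parallel with the PfDHODH screen.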

Plasmodium falciparum [5] = test: Inhibition of Plasmodium falciparum DHODH (159- 569 aa) expressed in Escherichia coli BL21(DE3) cells assessed as 2,6-dichloroindophenol reduction at 50 uM by colorimetric method
Summary of the method: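 First-stage PfDHODH screen at a single compound concentration of 50 µM, reported as % inhibition. Compounds giving ≥80% inhibition went on to IC50 determination. The PfDHODH final concentration in the inhibition assay was 50 nM.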

| Structure (SMILES) | IC50 [1] | IC50 (Plasmodium falciparum [2]) | inhibition [4] | IC50 (HepG2) | selectivity ratio [3] | inhibition (Plasmodium falciparum [5]) |
| --- | --- | --- | --- | --- | --- | --- |
| Cc1cc(Nc2ccc(S(=O)(=O)Nc3ccc(F)cc3)cc2)n2ncnc2n1 | 0.3 µM | 2 µM | 0% | 367 µM | > 187 |  |
| Cc1ccc(NS(=O)(=O)c2ccc(Nc3ccnc4cc(Cl)ccc34)cc2)cc1 |  | 0.97 µM |  | 92 µM | > 95 |  |
| COc1ccc(NS(=O)(=O)c2ccc(Nc3cc(C)nc4nc(C)nn34)cc2)cc1 | 1.3 µM | 4 µM | 0% | 170 µM | 42.5 |  |
| COc1ccc(NS(=O)(=O)c2ccc(Nc3cc(C)nc4cc(C)nn34)cc2)cc1 | > 50 µM | > 10 µM | 0% |  |  | 25% |
| Cc1cc(Nc2ccc(S(=O)(=O)Nc3ccc(Cl)cc3)cc2)n2nc(C)cc2n1 | > 50 µM | > 10 µM | 0% |  |  | 25% |
| Cc1ccc(NS(=O)(=O)c2ccc(Nc3cc(C)nc4cc(C)nn34)cc2)cc1 | > 50 µM | > 10 µM | 0% |  |  | 25% |
| C[C@H]1[C@H](OC(=O)CCC(=O)O)O[C@@H]2O[C@@]3(C)CC[C@H]4[C@H](C)CC[C@@H]1[C@@]24OO3 [ARTESUNATE] |  | 0.009 µM |  | 267 µM | 29700 |  |
| CCN(CC)CCCC(C)Nc1ccnc2cc(Cl)ccc12 (stereo not drawn) [CHLOROQUINE] |  |  |  | 384 µM |  |  |
| O=S(=O)(Nc1ccc(C(F)(F)F)cc1)c1ccc(Nc2ccnc3cc(Cl)ccc23)cc1 |  | 2.1 µM |  | 23 µM | 11 |  |
| Cc1cc(Nc2ccc(S(=O)(=O)Nc3ccc(Cl)cc3)cc2)n2nc(C(F)(F)F)nc2n1 | 0.08 µM | 0.4 µM | 0% | 47 µM | > 123 |  |
| Cc1cc(Nc2ccc(S(=O)(=O)Nc3ccc(F)cc3)cc2)n2nc(C(F)(F)F)nc2n1 | 0.5 µM | 0.086 µM | 0% | 101 µM | 1170 |  |
| Cc1cc(Nc2ccc(S(=O)(=O)Nc3ccc(F)cc3)cc2)n2nc(C)cc2n1 | > 50 µM | > 10 µM | 0% |  |  | 25% |
| Cc1cc(Nc2ccc(S(=O)(=O)Nc3ccc(F)cc3)cc2)n2nc(C)nc2n1 | 1 µM | 2.7 µM | 0% | 150 µM | 55.6 |  |
| Cc1cc(Nc2ccc(S(=O)(=O)Nc3ccccc3)cc2)n2nc(C(F)(F)F)nc2n1 | > 50 µM | 1.3 µM | 0% | 92 µM | > 70 | < 80% |
| Cc1cc(Nc2ccc(S(=O)(=O)Nc3ccccc3)cc2)n2nc(C)nc2n1 | > 50 µM | 6.9 µM | 0% | 193 µM | 28 |  |
| Cc1cc(Nc2ccc(S(=O)(=O)Nc3ccc4ccccc4c3)cc2)n2nc(C)cc2n1 | > 50 µM | > 10 µM | 0% |  |  | 25% |
| O=S(=O)(Nc1ccccc1)c1ccc(Nc2ccnc3cc(Cl)ccc23)cc1 |  | 2 µM |  | 92 µM | > 46 |  |

Continued by falling IC50 (Plasmodium falciparum [2]), values first:

| IC50 [1] | IC50 (Plasmodium falciparum [2]) | inhibition [4] | Structure (SMILES) | IC50 (HepG2) | selectivity ratio [3] | inhibition (Plasmodium falciparum [5]) |
| --- | --- | --- | --- | --- | --- | --- |
| 0.8 µM | 9.1 µM | 0% | Cc1cc(Nc2ccc(S(=O)(=O)Nc3ccccc3)cc2)n2ncnc2n1 | 365 µM | > 40 |  |
| > 50 µM | 8 µM | 0% | Cc1cc(Nc2ccc(S(=O)(=O)Nc3ccc(C(F)(F)F)cc3)cc2)n2nc(C)cc2n1 | 42 µM | 5.25 | 25% |
|  | 4.6 µM |  | O=S(=O)(Nc1ccc(F)cc1)c1ccc(Nc2ccnc3cc(Cl)ccc23)cc1 | 92 µM | > 21 |  |
| > 50 µM | 4 µM | 0% | COc1ccc(NS(=O)(=O)c2ccc(Nc3cc(C)nc4ncnn34)cc2)cc1 | 46 µM | > 13 |  |
| > 50 µM | 3 µM | 0% | Cc1cc(Nc2ccc(S(=O)(=O)Nc3ccc(Cl)cc3)cc2)n2ncnc2n1 | 92 µM | > 31 |  |
|  | 2.8 µM |  | COc1ccc(NS(=O)(=O)c2ccc(Nc3ccnc4cc(Cl)ccc34)cc2)cc1 | 92 µM | > 33 |  |
| > 50 µM | 2.8 µM | 0% | Cc1cc(Nc2ccc(S(=O)(=O)Nc3ccccc3)cc2)n2nc(C)cc2n1 | 27 µM | 9.6 | 25% |
|  | 1.7 µM |  | O=S(=O)(Nc1ccc(Cl)cc1)c1ccc(Nc2ccnc3cc(Cl)ccc23)cc1 | 93 µM | > 56 |  |
| 0.3 µM | 0.91 µM | 0% | Cc1ccc(NS(=O)(=O)c2ccc(Nc3cc(C)nc4nc(C)nn34)cc2)cc1 | 110 µM | 121 |  |
|  | 0.89 µM |  | O=S(=O)(Nc1ccc2ccccc2c1)c1ccc(Nc2ccnc3cc(Cl)ccc23)cc1 | 13 µM | 15.1 |  |
| 0.6 µM | 0.8 µM | 0% | Cc1cc(Nc2ccc(S(=O)(=O)Nc3ccc(Cl)cc3)cc2)n2nc(C)nc2n1 | > 50 µM | > 62.5 |  |
| 0.21 µM | 0.8 µM | 0% | COc1ccc(NS(=O)(=O)c2ccc(Nc3cc(C)nc4nc(C(F)(F)F)nn34)cc2)cc1 | 93 µM | > 114 |  |
| 0.4 µM | 0.64 µM | 0% | Cc1cc(Nc2ccc(S(=O)(=O)Nc3ccc4ccccc4c3)cc2)n2nc(C)nc2n1 | 56 µM | 87.4 |  |
| 0.41 µM | 0.5 µM | 0% | Cc1ccc(NS(=O)(=O)c2ccc(Nc3cc(C)nc4ncnn34)cc2)cc1 | 367 µM | > 728 |  |
| 0.6 µM | 0.39 µM | 0% | Cc1cc(Nc2ccc(S(=O)(=O)Nc3ccc(C(F)(F)F)cc3)cc2)n2nc(C)nc2n1 | 125 µM | 321 |  |
| 0.3 µM | 0.23 µM | 0% | Cc1cc(Nc2ccc(S(=O)(=O)Nc3ccc4ccccc4c3)cc2)n2ncnc2n1 | 56 µM | 243 |  |
| > 50 µM | 0.15 µM | 0% | Cc1cc(Nc2ccc(S(=O)(=O)Nc3ccc(C(F)(F)F)cc3)cc2)n2ncnc2n1 | > 100 µM | > 667 |  |
| 0.22 µM | 0.05 µM | 0% | Cc1cc(Nc2ccc(S(=O)(=O)Nc3ccc4ccccc4c3)cc2)n2nc(C(F)(F)F)nc2n1 | > 100 µM | > 2000 |  |
| 0.8 µM | 0.032 µM | 0% | Cc1ccc(NS(=O)(=O)c2ccc(Nc3cc(C)nc4nc(C(F)(F)F)nn34)cc2)cc1 | 54 µM | 1690 |  |
| > 50 µM | 0.03 µM | 0% | Cc1cc(Nc2ccc(S(=O)(=O)Nc3ccc(C(F)(F)F)cc3)cc2)n2nc(C(F)(F)F)nc2n1 | 90 µM | 3000 |  |
